RGS4 inh: human RGS4 inhibition; P49798; HEK293 M3R/RGS4 inducible, Fluo-4 calcium flux; active compounds read high; triggered by carbachol at its EC20; B-score at 10 µM; 310,000 tested, 0.45% active; AID 463165;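 active = B-score, a plate-corrected calcium signal, over three deviations above library mean, with baseline fluorescence within five deviations of library mean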;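 note: RGS4 expression induced by doxycycline in cells with stable M3 receptor; B-score is computed from the integrated fluorescence ratio over baseline after carbachol; higher B-score means a larger calcium signal and so more RGS4 inhibition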
Target sequence (P49798 whole entry, looked up): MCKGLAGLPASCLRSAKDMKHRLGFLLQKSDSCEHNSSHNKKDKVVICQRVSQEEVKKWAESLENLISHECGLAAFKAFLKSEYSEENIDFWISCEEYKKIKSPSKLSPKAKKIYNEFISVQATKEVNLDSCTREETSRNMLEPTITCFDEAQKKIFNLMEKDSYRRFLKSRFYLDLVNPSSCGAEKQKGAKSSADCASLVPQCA
MrgX1 PAM: allosterically activates human MrgX1 receptor signaling. MrgX1-HEK293, Fluo-4 calcium flux, FDSS; active compounds read high. B-score at 10 µM. 310,000 tested, 0.63% active. AID 588675;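 active = plate-corrected calcium response at least 3 library SD above typical, normal starting fluorescence, not activating the receptor alone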;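 note: compound read alongside a low EC10 to EC30 dose of BAM8-22 agonist; peak minus trough fluorescence over baseline measured at the second addition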
Target sequence (Q96LB2 whole entry, looked up): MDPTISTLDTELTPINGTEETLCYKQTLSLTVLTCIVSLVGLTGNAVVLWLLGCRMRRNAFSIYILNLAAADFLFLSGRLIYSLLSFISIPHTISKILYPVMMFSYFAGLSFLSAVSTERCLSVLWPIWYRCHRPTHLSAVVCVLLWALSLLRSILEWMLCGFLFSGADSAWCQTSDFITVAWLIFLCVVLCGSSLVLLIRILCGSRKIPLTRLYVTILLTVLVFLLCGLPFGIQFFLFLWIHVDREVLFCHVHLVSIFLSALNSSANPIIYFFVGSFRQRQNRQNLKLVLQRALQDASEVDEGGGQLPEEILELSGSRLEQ
MrgX1 agonist: agonists of human MrgX1 receptor; MrgX1-HEK293 cells, Fluo-4 calcium fluorescence, agonist mode; active compounds read high; 310,000 tested, 0.44% active; Q96LB2; B-score at 10 µM;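 active = calcium response B-score plate-corrected fluorescence ratio at least 3 library SD, with starting fluorescence B-score inside 5 SD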
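Assay system: stable human MrgX1 HEK293 cell line. Quantity: 15,000 cells per well. Schedule: cells plated overnight, dye loaded 0.5 h 37 °C, 0.5 h room temperature. Detection: Fluo-4 NW calcium-flux fluorescence, kinetic read. Read-out basis: peak-minus-minimum fluorescence over baseline, converted to B scores. Control set: positive and negative control wells on each plate.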
RGS4 pot: RGS4 potentiation or activation; HEK293 M3R/inducible RGS4, carbachol calcium flux Fluo4; active compounds read low; B-score at 10 µM; 310,000 tested, 0.92% active;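 active = B-score of the integrated calcium signal more than 4 SD below the library mean, with starting fluorescence not abnormally high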;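 note: negative B-score means reduced calcium response which marks RGS4 activation or potentiation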
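Assay system: Inducible-RGS4 HEK293 cells carrying M3 receptor | Schedule: Compound preincubation 20 min at room temperature before agonist | Signal: Kinetic calcium fluorescence imaging with Fluo4-AM dye, 2 µM | Read-out basis: B score from integrated fluorescence ratio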
MrgX1 antag: antagonists of human MrgX1 receptor | Q96LB2 | MRGX1-HEK293 calcium flux, Fluo-4, BAM8-22 antagonism; active compounds read low | B-score at 10 µM | 310,000 tested, 1.3% active;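 active = calcium-response B-score plate-corrected more than 3 library SD below zero, starting fluorescence within 5 deviations, no agonist response on first addition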;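 note: peak minus trough fluorescence over baseline after final BAM8-22 challenge near maximal dose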
* marks the source's active call; other numbers are inactive results; i = inactive; x = no result shown. Most compounds without a hit are left out; they make up all but 3.5% or so of the library.

SMILES	RGS4 inh	MrgX1 PAM	MrgX1 agonist	RGS4 pot	MrgX1 antag
Cc1cccn2c(=O)c3cc(C(=O)NC4CCCC4)c(=N)n(CCc4ccccc4)c3nc12	i	i	i	-8.07*	i
CC1=Nc2ccccc2/C1=C/c1sc(=N)n(-c2nccs2)c1O	i	i	46.1*	i	i
Oc1ccccc1N1CCN(c2ncnc3scc(-c4ccccc4)c23)CC1	i	i	i	-7.36*	i
COc1ccc(C2C(C#N)=C(N)SC(N)=C2C#N)cc1OC	i	i	i	i	-4.58*
CCOC(=O)Nc1ccc2c(c1)N(C(=O)CCN(CC)CC)c1ccccc1S2=O (centres undefined)	i	i	30.4*	i	i
COC(=O)[C@@]1(Cc2ccc(F)cc2)[C@H]2c3cc(C(=O)N(C)C)n(CCc4ccc(OC)c(Br)c4)c3C[C@H]2CN1C(=O)c1ccccc1	i	i	i	-7.21*	i
OCC1(Cc2ccccc2)CCCN(Cc2ccc(-c3ccco3)cc2)C1 (centres undefined)	i	i	i	i	i
C=CCn1c(=O)c(C(=O)NCCNCC)c(O)c2ccccc21	i	i	i	i	i
CC1CCN(S(=O)(=O)c2ccc(C(=O)N3CCCC(C(F)(F)F)C3)cc2)CC1 (centres undefined)	i	i	i	i	i
Cc1ccc(-n2cc(-c3ccc([N+](=O)[O-])cc3)[nH]c2=S)c(C)c1	i	9.71*	i	i	i
NNC(=O)c1nn(-c2ccc(Cl)cc2)cc1O	i	i	i	i	i
COC(=O)[C@@]1(Cc2ccccc2)[C@H]2c3cc(C(=O)N4CCCC4)n(CCSCCO)c3C[C@H]2CN1C(=O)c1ccccc1	i	i	i	i	-5.21*
COc1ccccc1C(=O)NNC(=S)NC(=O)c1ccco1	i	i	50.2*	i	i
CCC(O)C1CCN(C(=O)c2cc(COc3ccc4ncccc4c3)on2)CC1 (centres undefined)	i	i	i	i	i
CNC(=S)N/N=C/c1c(C)nn(-c2ccccc2)c1Cl	i	i	i	i	i
Cc1ccc(C)c(-n2c3nc(=O)[nH]c(=O)c-3cc3cc([N+](=O)[O-])ccc32)c1	x	i	33.7*	x	i
c1ccc(Cc2noc(CN3CCCN(C4Cc5ccccc5C4)CC3)n2)cc1	i	i	i	-6.97*	i
CC(=O)c1ccc(N=C2C(=O)Nc3ccccc32)cc1	i	i	29.2*	i	i
Nc1nc(-c2ccccc2)cc(C(F)(F)F)n1	i	i	i	i	i
CC(C)(C)c1ccc(S(=O)(=O)N2CCC(NC(=O)c3ccco3)CC2)cc1	i	i	i	i	i
COc1cc(C(=O)NCCOc2cc(C)ccc2C(C)C)cc(OC)c1OC	i	i	i	i	-4.72*
COC(=O)[C@@]1(Cc2ccc(F)cc2)[C@H]2c3cc(C(=O)N(C)C)n(Cc4ccc(OC)c(OC)c4)c3C[C@H]2CN1C(=O)c1ccccc1	i	i	i	i	i
CN1C(=O)C(O)(CC(=O)/C=C\c2ccc3c(c2)OCO3)c2ccccc21 (centres undefined)	i	i	i	i	-5.38*
COc1ccccc1N1CCN(C2CCN(C3CCC(c4ccccc4)CC3)CC2)CC1 (centres undefined)	i	9.05*	i	i	i
Cc1ccc(NC(=O)CN(C)C(=O)COC(=O)CNS(=O)(=O)c2ccc(F)c(F)c2F)cc1	i	i	i	i	i
SMILES	RGS4 inh	MrgX1 PAM	MrgX1 agonist	RGS4 pot	MrgX1 antag
OCC1(Cc2ccccc2C(F)(F)F)CCN(Cc2ccccc2)CC1	i	i	i	i	i
O=C(NCc1ccc(F)cc1)c1cccnc1C(=O)O	i	i	i	i	i
O=C(COc1ccc(Cl)cc1Cl)N/N=C/c1cccnc1	i	i	i	i	i
Cc1ccc2c(c1)C(O)(c1c(C)[nH]c3ccccc13)C(=O)N2 (centres undefined)	6.31*	i	i	i	i
CC(=O)Nc1ncc(Cc2ccc(Cl)cc2Cl)s1	i	i	i	i	i
Cc1cc(C)c(S(=O)(=O)Nc2ccc(O)cc2)c(C)c1	i	i	i	i	i
COc1ccc(CCN(C)C(=O)c2cc(=O)c3ccccc3o2)cc1OC	i	i	i	i	i
CC1(C)CC1C(=O)Nc1ccc([N+](=O)[O-])cc1Br (centres undefined)	i	i	i	i	i
O=C(Nc1ccc(O)cc1)c1cc2ccccc2c(=O)s1	i	i	i	i	i
Cc1ccc(NS(=O)(=O)N(C)C)cc1	i	i	i	i	i
COC(=O)c1ccc(-c2noc(CN(Cc3nccn3C)C(C)C)n2)cc1	i	i	i	-7.52*	i
CCCCCCc1cc2cc(C(=O)OCC)c(=O)oc2cc1O	i	i	i	i	-7.28*
Cc1c(CN2CCC(CO)(Cc3cccc(C(F)(F)F)c3)CC2)c2ccccc2n1C	i	i	i	i	i
O=C(NC(=S)NNC(=O)c1ccccc1[N+](=O)[O-])c1ccccc1	i	9.73*	i	i	i
Cc1cc(/C=c2\sc3nc4ccccc4n3c2=O)c(C)n1-c1ccc(C(=O)O)cc1	i	x	x	-7.34*	x
O=C(NC(Cc1ccccc1)C(=O)Oc1ccc2c(C(F)(F)F)cc(=O)oc2c1)OCc1ccccc1 (centres undefined)	i	8.4*	i	i	i
CC(C)(C)c1ccc(C(=O)NC(=S)NNC(=O)c2cccs2)cc1	i	i	46.6*	i	i
CC(/C=N/NC(=O)Cc1cccs1)=C\c1ccccc1	i	i	i	i	i
CN(C)C1=NCCN1CC1CCCC1	x	i	i	x	i
O=C(Oc1ccc2c3c(c(=O)oc2c1)CCC3)c1ccccc1[N+](=O)[O-]	i	i	i	i	i
CC(C)CN(C(=O)COC(=O)CNC(=O)c1ccccc1)c1c(N)n(Cc2ccccc2)c(=O)[nH]c1=O	i	i	i	i	i
Cc1ccc(-n2cc(-c3ccccc3)c3c(N4CCOCC4)ncnc32)cc1	i	x	x	-7.28*	x
O=C(C1CCN(S(=O)(=O)c2cccs2)CC1)N1CCc2ccccc2C1	i	i	i	i	i
O=S(=O)(NCC(O)c1ccccc1)c1cc(Cl)sc1Cl (centres undefined)	i	i	i	i	i
Cc1ccc(S(=O)(=O)N2CCC(C(=O)NCCCn3ccnc3)CC2)cc1	i	i	i	i	i
O=C(NCC1CCCO1)/C(=C\c1cccc([N+](=O)[O-])c1)NC(=O)c1ccccc1 (centres undefined)	i	i	i	i	-5.75*
CN1CCc2nc(SCC(=O)Nc3ccc(F)cc3)c(C#N)cc2C1	i	i	i	i	i
